Measured values from ChEMBL document CHEMBL1156410, “Design and synthesis of a combinatorial chemistry library of 7-acyl, 10-acyl, and 7,10-diacyl analogues of paclitaxel (taxol) using solid phase synthesis” (J Nat Prod, 2002).
Values after ≈ are worked out from the molar mass of the structure shown.

Key:
[1] = Induction of tubulin polymerization at 0.1 uM by DAPI fluorescence method relative to control
Procedure, shortened: (§1)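 Microplate assay in PMEG buffer (100 mM PIPES, 1 mM MgSO₄, 2 mM EGTA, 0.1 mM GTP, pH 6.9) containing ligand; DAPI final 10 µM, tubulin final 5 µM. Fluorescence followed at 37 °C, excitation 360/40 nm, emission 460/40 nm. Change in fluorescence normalized to the curve of 10 µM paclitaxel standard. Samples in duplicate, triplicate or quadruplicate; concentrations over 2 orders of magnitude tested.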

[2] = Induction of tubulin polymerization at 10 uM by DAPI fluorescence method relative to control; procedure, shortened: as §1
[3] = Induction of tubulin polymerization at 1 uM by DAPI fluorescence method relative to control; procedure, shortened: as §1
A2780 = test: Cytotoxicity against human A2780 cells; type: functional, cell-based
[4] = Induction of tubulin polymerization by DAPI fluorescence method; conditions: read-out: I50; procedure, shortened: as §1

Compound	Activity [1]	Activity [2]	Activity [3]	IC50 (A2780)	IC50 [4]
CC(=O)O[C@@]12CO[C@@H]1C[C@H](OC(=O)C1CC1)[C@@]1(C)C(=O)[C@H](OC(=O)OCc3ccccc3)C3=C(C)[C@@H](OC(=O)[C@H](O)[C@@H](NC(=O)c4ccccc4)c4ccccc4)C[C@@](O)([C@@H](OC(=O)c4ccccc4)[C@H]21)C3(C)C	10%	53%	26%	–	–
COc1cccc(C(=O)O[C@H]2C[C@H]3OC[C@@]3(OC(C)=O)[C@H]3[C@H](OC(=O)c4ccccc4)[C@]4(O)C[C@H](OC(=O)[C@H](O)[C@@H](NC(=O)c5ccccc5)c5ccccc5)C(C)=C([C@@H](OC(=O)c5ccccc5)C(=O)[C@]23C)C4(C)C)c1	22%	78%	52%	–	–
CC(=O)O[C@@]12CO[C@@H]1C[C@H](OC(=O)c1ccccc1)[C@@]1(C)C(=O)[C@H](OC(=O)OCc3ccccc3)C3=C(C)[C@@H](OC(=O)[C@H](O)[C@@H](NC(=O)c4ccccc4)c4ccccc4)C[C@@](O)([C@@H](OC(=O)c4ccccc4)[C@H]21)C3(C)C	10%	33%	32%	–	–
CCC(=O)O[C@H]1C(=O)[C@@]2(C)[C@H]([C@H](OC(=O)c3ccccc3)[C@]3(O)C[C@H](OC(=O)[C@H](O)[C@@H](NC(=O)c4ccccc4)c4ccccc4)C(C)=C1C3(C)C)[C@]1(OC(C)=O)CO[C@@H]1C[C@@H]2O	13%	114%	54%	–	–
CC(=O)O[C@@]12CO[C@@H]1C[C@H](OC(=O)CCl)[C@@]1(C)C(=O)[C@H](OC(=O)OCc3ccccc3)C3=C(C)[C@@H](OC(=O)[C@H](O)[C@@H](NC(=O)c4ccccc4)c4ccccc4)C[C@@](O)([C@@H](OC(=O)c4ccccc4)[C@H]21)C3(C)C	0%	48%	20%	–	–
CCC(=O)O[C@H]1C(=O)[C@]2(C)[C@@H](OC(C)=O)C[C@H]3OC[C@@]3(OC(C)=O)[C@H]2[C@H](OC(=O)c2ccccc2)[C@]2(O)C[C@H](OC(=O)[C@H](O)[C@@H](NC(=O)c3ccccc3)c3ccccc3)C(C)=C1C2(C)C	5%	111%	44%	–	–
CC(=O)O[C@@]12CO[C@@H]1C[C@H](OC(=O)CN1CCN(C)CC1)[C@@]1(C)C(=O)[C@H](O)C3=C(C)[C@@H](OC(=O)[C@H](O)[C@@H](NC(=O)c4ccccc4)c4ccccc4)C[C@@](O)([C@@H](OC(=O)c4ccccc4)[C@H]21)C3(C)C	–	–	–	0.67 µg/mL (≈ 0.704 µM)	0.59 µM
CCC(=O)O[C@H]1C(=O)[C@]2(C)[C@@H](OC(=O)c3ccccc3)C[C@H]3OC[C@@]3(OC(C)=O)[C@H]2[C@H](OC(=O)c2ccccc2)[C@]2(O)C[C@H](OC(=O)[C@H](O)[C@@H](NC(=O)c3ccccc3)c3ccccc3)C(C)=C1C2(C)C	0%	97%	33%	–	–
CCC(=O)O[C@H]1C[C@H]2OC[C@@]2(OC(C)=O)[C@H]2[C@H](OC(=O)c3ccccc3)[C@]3(O)C[C@H](OC(=O)[C@H](O)[C@@H](NC(=O)c4ccccc4)c4ccccc4)C(C)=C([C@@H](OC(=O)OCc4ccccc4)C(=O)[C@]12C)C3(C)C	0%	24%	3%	–	–
CCCCC(=O)O[C@H]1C[C@H]2OC[C@@]2(OC(C)=O)[C@H]2[C@H](OC(=O)c3ccccc3)[C@]3(O)C[C@H](OC(=O)[C@H](O)[C@@H](NC(=O)c4ccccc4)c4ccccc4)C(C)=C([C@@H](OC(=O)CC)C(=O)[C@]12C)C3(C)C	10%	102%	51%	–	–
CCCC(=O)O[C@H]1C[C@H]2OC[C@@]2(OC(C)=O)[C@H]2[C@H](OC(=O)c3ccccc3)[C@]3(O)C[C@H](OC(=O)[C@H](O)[C@@H](NC(=O)c4ccccc4)c4ccccc4)C(C)=C([C@@H](OC(=O)CC)C(=O)[C@]12C)C3(C)C	4%	123%	52%	–	–
C/C=C/C(=O)O[C@H]1C(=O)[C@]2(C)[C@@H](OC(=O)c3ccccc3)C[C@H]3OC[C@@]3(OC(C)=O)[C@H]2[C@H](OC(=O)c2ccccc2)[C@]2(O)C[C@H](OC(=O)[C@H](O)[C@@H](NC(=O)c3ccccc3)c3ccccc3)C(C)=C1C2(C)C	33%	81%	66%	–	–
CC(=O)O[C@@]12CO[C@@H]1C[C@H](O)[C@@]1(C)C(=O)[C@H](OC(=O)OCc3ccccc3)C3=C(C)[C@@H](OC(=O)[C@H](O)[C@@H](NC(=O)c4ccccc4)c4ccccc4)C[C@@](O)([C@@H](OC(=O)c4ccccc4)[C@H]21)C3(C)C	34%	115%	83%	–	–
CC(=O)O[C@@]12CO[C@@H]1C[C@H](OC(=O)CN1CCCCC1)[C@@]1(C)C(=O)[C@H](O)C3=C(C)[C@@H](OC(=O)[C@H](O)[C@@H](NC(=O)c4ccccc4)c4ccccc4)C[C@@](O)([C@@H](OC(=O)c4ccccc4)[C@H]21)C3(C)C	–	–	–	0.18 µg/mL (≈ 0.192 µM)	1.02 µM
CCC(=O)O[C@H]1C(=O)[C@]2(C)[C@@H](OC(=O)C3CC3)C[C@H]3OC[C@@]3(OC(C)=O)[C@H]2[C@H](OC(=O)c2ccccc2)[C@]2(O)C[C@H](OC(=O)[C@H](O)[C@@H](NC(=O)c3ccccc3)c3ccccc3)C(C)=C1C2(C)C	6%	113%	62%	–	–
CC(=O)O[C@@]12CO[C@@H]1C[C@H](OC(=O)CN1CCN(Cc3ccc4c(c3)OCO4)CC1)[C@@]1(C)C(=O)[C@H](O)C3=C(C)[C@@H](OC(=O)[C@H](O)[C@@H](NC(=O)c4ccccc4)c4ccccc4)C[C@@](O)([C@@H](OC(=O)c4ccccc4)[C@H]21)C3(C)C	–	–	–	0.02 µg/mL (≈ 0.0187 µM)	7.8 µM
CCC(=O)O[C@H]1C(=O)[C@]2(C)[C@@H](OC(=O)C=C(C)C)C[C@H]3OC[C@@]3(OC(C)=O)[C@H]2[C@H](OC(=O)c2ccccc2)[C@]2(O)C[C@H](OC(=O)[C@H](O)[C@@H](NC(=O)c3ccccc3)c3ccccc3)C(C)=C1C2(C)C	20%	120%	51%	–	–
CC(=O)O[C@@]12CO[C@@H]1C[C@H](O)[C@@]1(C)C(=O)[C@H](OC(=O)c3ccccc3)C3=C(C)[C@@H](OC(=O)[C@H](O)[C@@H](NC(=O)c4ccccc4)c4ccccc4)C[C@@](O)([C@@H](OC(=O)c4ccccc4)[C@H]21)C3(C)C	46%	113%	78%	–	–
C/C=C/C(=O)O[C@H]1C(=O)[C@]2(C)[C@@H](OC(=O)CCl)C[C@H]3OC[C@@]3(OC(C)=O)[C@H]2[C@H](OC(=O)c2ccccc2)[C@]2(O)C[C@H](OC(=O)[C@H](O)[C@@H](NC(=O)c3ccccc3)c3ccccc3)C(C)=C1C2(C)C	29%	116%	66%	–	–
CC(=O)O[C@@]12CO[C@@H]1C[C@H](OC(=O)CCl)[C@@]1(C)C(=O)[C@H](OC(=O)c3ccccc3)C3=C(C)[C@@H](OC(=O)[C@H](O)[C@@H](NC(=O)c4ccccc4)c4ccccc4)C[C@@](O)([C@@H](OC(=O)c4ccccc4)[C@H]21)C3(C)C	29%	92%	56%	–	–
CC(=O)O[C@@]12CO[C@@H]1C[C@H](OC(=O)CN1Cc3ccccc3C1)[C@@]1(C)C(=O)[C@H](O)C3=C(C)[C@@H](OC(=O)[C@H](O)[C@@H](NC(=O)c4ccccc4)c4ccccc4)C[C@@](O)([C@@H](OC(=O)c4ccccc4)[C@H]21)C3(C)C	–	–	–	–	2.04 µM
CC(=O)O[C@@]12CO[C@@H]1C[C@H](OC(=O)C1CC1)[C@@]1(C)C(=O)[C@H](OC(=O)c3ccccc3)C3=C(C)[C@@H](OC(=O)[C@H](O)[C@@H](NC(=O)c4ccccc4)c4ccccc4)C[C@@](O)([C@@H](OC(=O)c4ccccc4)[C@H]21)C3(C)C	30%	91%	61%	–	–
CC(=O)O[C@@]12CO[C@@H]1C[C@H](OC(=O)CN1CCC(N3CCCC3)CC1)[C@@]1(C)C(=O)[C@H](O)C3=C(C)[C@@H](OC(=O)[C@H](O)[C@@H](NC(=O)c4ccccc4)c4ccccc4)C[C@@](O)([C@@H](OC(=O)c4ccccc4)[C@H]21)C3(C)C	–	–	–	0.96 µg/mL (≈ 0.954 µM)	0.85 µM
C/C=C/C(=O)O[C@H]1C(=O)[C@]2(C)[C@@H](OC(=O)C3CC3)C[C@H]3OC[C@@]3(OC(C)=O)[C@H]2[C@H](OC(=O)c2ccccc2)[C@]2(O)C[C@H](OC(=O)[C@H](O)[C@@H](NC(=O)c3ccccc3)c3ccccc3)C(C)=C1C2(C)C	27%	109%	41%	–	–
C/C=C/C(=O)O[C@H]1C(=O)[C@@]2(C)[C@H]([C@H](OC(=O)c3ccccc3)[C@]3(O)C[C@H](OC(=O)[C@H](O)[C@@H](NC(=O)c4ccccc4)c4ccccc4)C(C)=C1C3(C)C)[C@]1(OC(C)=O)CO[C@@H]1C[C@@H]2O	26%	117%	80%	–	–
CCC(=O)O[C@H]1C(=O)[C@]2(C)[C@@H](OC(=O)CCl)C[C@H]3OC[C@@]3(OC(C)=O)[C@H]2[C@H](OC(=O)c2ccccc2)[C@]2(O)C[C@H](OC(=O)[C@H](O)[C@@H](NC(=O)c3ccccc3)c3ccccc3)C(C)=C1C2(C)C	20%	114%	72%	–	–
CC(=O)O[C@@]12CO[C@@H]1C[C@H](OC(=O)CN1CCNCC1)[C@@]1(C)C(=O)[C@H](O)C3=C(C)[C@@H](OC(=O)[C@H](O)[C@@H](NC(=O)c4ccccc4)c4ccccc4)C[C@@](O)([C@@H](OC(=O)c4ccccc4)[C@H]21)C3(C)C	–	–	–	0.86 µg/mL (≈ 0.917 µM)	–
CC(=O)O[C@@]12CO[C@@H]1C[C@H](OC(=O)C=C(C)C)[C@@]1(C)C(=O)[C@H](OC(=O)OCc3ccccc3)C3=C(C)[C@@H](OC(=O)[C@H](O)[C@@H](NC(=O)c4ccccc4)c4ccccc4)C[C@@](O)([C@@H](OC(=O)c4ccccc4)[C@H]21)C3(C)C	10%	43%	39%	–	–
CCC(=O)O[C@H]1C(=O)[C@]2(C)[C@@H](OC(=O)CC)C[C@H]3OC[C@@]3(OC(C)=O)[C@H]2[C@H](OC(=O)c2ccccc2)[C@]2(O)C[C@H](OC(=O)[C@H](O)[C@@H](NC(=O)c3ccccc3)c3ccccc3)C(C)=C1C2(C)C	5%	111%	37%	–	–
